From PubChem
This is a sample that favours compounds with a hit; in the whole collection about 1.5% have one here.
FLuc act counter: firefly luciferase counter-screen for stimulation assays; AID 1027; ATPlite luciferase biochemical, luminescence, 10 min; 0 = ATP-free wells, 1 = DMSO control; P08659; activation factor at 10 µM; 200,000 tested, under 10 active;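 active = luciferase activation factor, scaled between plate controls, of at least 2 with compound at 10 µM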
Target sequence (P08659 whole entry, looked up): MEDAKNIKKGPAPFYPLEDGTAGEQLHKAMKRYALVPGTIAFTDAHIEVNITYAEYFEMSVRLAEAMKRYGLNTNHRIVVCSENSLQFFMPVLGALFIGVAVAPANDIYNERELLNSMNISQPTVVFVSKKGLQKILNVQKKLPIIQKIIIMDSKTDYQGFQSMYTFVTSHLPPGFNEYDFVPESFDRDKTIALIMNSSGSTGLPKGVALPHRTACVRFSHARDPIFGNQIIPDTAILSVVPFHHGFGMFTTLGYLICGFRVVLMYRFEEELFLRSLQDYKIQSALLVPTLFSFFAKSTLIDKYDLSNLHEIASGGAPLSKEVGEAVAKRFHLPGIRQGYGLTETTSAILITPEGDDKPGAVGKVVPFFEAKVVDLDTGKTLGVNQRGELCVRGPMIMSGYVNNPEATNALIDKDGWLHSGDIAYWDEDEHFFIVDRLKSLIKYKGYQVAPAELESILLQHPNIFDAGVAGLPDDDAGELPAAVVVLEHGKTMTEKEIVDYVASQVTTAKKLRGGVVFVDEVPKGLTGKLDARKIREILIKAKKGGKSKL
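Assay system: Luciferase/luciferin reagent mix; Medium: PBS as buffer for the ATP substrate; Dosing: test compounds dosed from 2 mM stocks in 100% DMSO; Times: 10 min, room temperature; Signal: luminescence from luciferase reaction; Read-out: luciferase activation; Controls: No-ATP low control, compound-free enzyme-plus-ATP high control.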
FLuc inh counter: inhibits firefly luciferase, flagging false hits in luciferase inhibition screens. ATPLite firefly luciferase biochemical luminescence, 10 min. inhibition, % at 10 µM. 200,000 tested, 1.5% active;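 active = inhibition above about 50% when tested at 10 µM, limit read from the data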
TRAIL sens C8: caspase-8 TRAIL sensitization; inhibition (viability loss, TRAIL sensitization), % at 10 µM; AID 624354; NB7+C8 cells + TRAIL, ATPlite viability luminescence; 360,000 tested, 1% active;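 active = compounds causing at least 50% loss of cell viability in the single-dose screen, relative to plate controls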
PPC-1+TRAIL kill: PPC-1 cancer cell killing with TRAIL present; PPC-1 cells + TRAIL, ATPLite viability luminescence; cell killing (% activity), % at 4 µM or 5 µM; 220,000 tested, 0.41% active;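 active = cell killing above 50% in the first pass at 4 µM, then a duplicate retest at 5 µM averaging 50% or more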;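 also: plate controls were cells with TRAIL plus DMSO for no effect and medium-only wells lacking cells for full effect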
Numbers without * were called inactive; . = no result given.

SMILES | FLuc act counter | FLuc inh counter | TRAIL sens C8 | PPC-1+TRAIL kill
CC(=O)Nc1sc(C)c(C)c1C(=O)OCC(=O)N(CC(C)C)c1c(N)n(Cc2ccccc2)c(=O)[nH]c1=O | . | . | 95* | .
CN(c1ccccc1)S(=O)(=O)c1ccc(NC(=O)c2nc(S(C)(=O)=O)ncc2Cl)cc1 | . | . | 93* | .
C#CCOCCOCCOCCNc1nc(N2CCN(C(=O)CCCCCCCCCCNC(=O)Cn3cc(CCCCCN)nn3)CC2)nc(N2CCN(C(=O)CCCCCCCCCCNC(=O)Cn3cc(C[C@@H](C)O)nn3)CC2)n1 | . | . | 11 | .
FC(F)(F)c1cccc(CC2CN(Cc3ccccc3)Cc3ccccc3N2c2cc(Cl)cc(Cl)c2)c1 (configuration not stated) | . | . | 60* | .
O=c1[nH]c2ccccc2nc1/C=C/c1ccc(O)cc1 | 0.5 | 54* | 36 | 12
COc1ccc(-c2ccn(-c3cccc(F)n3)n2)cc1 | 1 | 2 | -5 | 3
CCn1c2ccccc2nc2cc3c(cc21)c(Cl)c(=O)c1ccccc13 | . | . | 79* | .
CCn1c(SC)nnc1C1CCCN(CC(=O)Nc2ccccc2N2CCOCC2)C1 (configuration not stated) | . | . | 20 | .
Cc1csc(=N)n1-c1ccc(Cl)cc1 | 0.9 | 11 | -6 | -21
Cc1cc(NC(=O)c2ccc(Cl)cc2)c(C(C)C)cc1O | 0.9 | 7 | -4 | 5
Cn1cc(C(=O)C(=O)N2CCCc3ccccc32)c2ccccc21 | 1 | -5 | 3 | .
COc1ccc(NC(=S)Nc2cccc3cnccc23)cc1 | 1 | -4 | -2 | 57*
CCN1C(=O)C(NC(C)=O)c2cc(Br)ccc21 (configuration not stated) | 1.1 | -6 | -7 | 18
O=C(OCCSCCOC(=O)C1CC=CCC1)C1CC=CCC1 (configuration not stated) | . | . | 0 | .
COc1ccc(/C=N/NC(=O)c2[nH]ncc2Br)c(OC)c1 | 0.2 | 85* | -12 | 14
S=c1nc[nH]c2nc[nH]c12 | . | . | 71* | .
Cc1ccc2sc(N(CCCN(C)C)C(=O)c3ccc(S(=O)(=O)N(C)C)cc3)nc2c1C | 1 | -4 | -9 | 16
CCCCN(C(C)=O)c1c(N)n(CCC)c(=O)n(CC(=O)Nc2cc(Cl)cc(Cl)c2)c1=O | 1 | -4 | -8 | 8
Cc1ccccc1-c1cc(C(=O)Nc2sc(C)c(C)c2C(N)=O)c2ccccc2n1 | 1 | -1 | 40 | 27
Nc1c(-c2ccccc2)cnc2c(-c3ccccc3)cnn12 | . | . | 84* | .
COc1c(OC(C)=O)ccc(/C=N\NC(=O)c2ccc(Br)cc2)c1[N+](=O)[O-] | 0.9 | 8 | 1 | 1
COC(=O)C(C)N1C(=O)S/C(=C/c2cc(C)n(C(C)C)c2C)C1=O (configuration not stated) | 0.5 | 51* | 40 | 28
CCC(C(=O)O/N=C(\N)c1ccc(C)cc1)c1ccccc1 (configuration not stated) | 1.1 | -7 | 72* | 4
CCOC(=O)c1c(CSC(=N)N)n(-c2ccc(Br)cc2)c2cc(Br)c(OC(C)=O)cc12 | 1 | -5 | 9 | 14
COc1cccc(N2CCN(C(=O)c3ccc(Cl)c(NC4=NC5CS(=O)(=O)CC5S4)c3)CC2)c1 (configuration not stated) | . | . | 7 | .
SMILES | FLuc act counter | FLuc inh counter | TRAIL sens C8 | PPC-1+TRAIL kill
Cc1c(/C=C/C(=O)c2ccc(C(C)C)cc2)cnn1C | 0.4 | 58* | 21 | 6
CCOc1ccc(NC(=O)c2ccccc2OCC(=O)c2ccccc2)cc1 | 0.4 | 61* | 43 | 35
Cc1ccccc1C(=O)O/N=C(\N)c1ccccc1 | . | . | 92* | .
CCOC(=O)N1CCN(C(=O)C(=O)NN)CC1 | 1 | -1 | 0 | -10
Cc1cc(C)cc(NS(=O)(=O)c2ccc3[nH]cc(C(=O)NCc4ccco4)c(=O)c3c2)c1 | 1 | -4 | 84* | 19
COc1ccc(/C(N)=N/OC(=O)c2cccc([N+](=O)[O-])c2C)cc1 | 1 | 1 | 65* | 13
c1ccc2[nH]c(-c3ccc4c(c3)OCO4)nc2c1 | . | . | 72* | .
COc1ccc(S(=O)(=O)N(C)CC(=O)N2CCCCCC2)cc1 | . | . | -14 | .
Cc1ccccc1NS(=O)(=O)c1ccc2[nH]cc(C(=O)N(C)Cc3ccco3)c(=O)c2c1 | 1 | -5 | 0 | 4
CCN1CCN(Cc2ccc(NC(=O)Nc3ccccc3Cl)cc2)CC1 | 0.3 | 66* | 39 | 30
CC(=O)Nc1ccc(-c2cn3cc(C)ccc3n2)cc1 | 0.2 | 84* | 45 | 40
CCCCCCCN(C(=O)CCl)c1ccccc1C | 1.1 | -7 | 88* | 18
Cc1cc(C(=O)CN2C(=O)c3ccccc3C2=O)c(C)n1Cc1cccs1 | 0.4 | 62* | 46 | 5
Cc1c(C(=O)Nc2ccccc2)csc1-c1ccccc1 | 0.2 | 82* | 67* | 42
Cc1ccnc(NC(=O)/C=C/c2cccs2)c1 | 0.1 | 92* | 79* | 68*
Cn1c(CCc2ccc(N)cc2)nc2ccccc21 | 0.5 | 55* | 25 | 18
C[C@@]12C(=O)N(CC3CC3)CC(=O)N1[C@H](/C=C/c1ccccc1)[C@@H]1C(=O)N(c3ccccc3)C(=O)[C@@H]12 | . | . | 19 | .
O=C1COc2ccc(S(=O)(=O)N3CCC(C(=O)NCc4ccc(F)cc4)CC3)cc2N1 | . | . | 2 | .
Nc1nc(-c2ccc(C(=O)O)cc2)cs1 | 1 | -4 | -8 | 16
Oc1[nH]c(N=C2N=c3ccccc3=N2)c2ccccc12 | . | . | 65* | 28
Cc1nc(N)nc(N)c1-c1ccc([N+](=O)[O-])cc1 | . | . | 75* | .
O=C(Nc1ncnc2c1C(c1ccccc1)c1c(ccc3ccccc13)O2)c1ccccc1 (configuration not stated) | . | . | 59* | .
Cc1nn(Cc2ccccc2)c(Cl)c1C(=O)OC(C)C#N (configuration not stated) | 1 | 0 | 0 | 0
Cc1ccc(C)c(Nc2nc(N)c3ccccc3n2)c1 | 0.3 | 66* | 35 | 24
COc1cccc(-c2nc3ccccc3s2)c1 | 0.3 | 75* | 39 | 36
SMILES | FLuc act counter | FLuc inh counter | TRAIL sens C8 | PPC-1+TRAIL kill
O=C(OCc1ccc(Cl)c(Cl)c1)c1ccccn1 | 1 | -2 | -13 | -14
N/C(=N\OC(=O)c1cccc(Cn2cc(C(F)(F)F)ccc2=O)c1)c1ccccc1 | . | . | 36 | 16
CCn1cc(/C=C/C(=O)c2ccc(O)cc2)c(C)n1 | 0.1 | 90* | 64* | 37
CCN1C(=O)c2ccc(C(=O)Nc3ncc(C)s3)cc2C1=O | 0.1 | 86* | -1 | 18
COc1cccc2cc(-c3nc4ccccc4o3)c(=O)oc12 | 0.4 | 60* | 4 | 3
O=C(Nc1ccc2c(c1)OCCO2)c1ccc(Cl)c(Cl)c1 | . | . | 6 | .
O=C(Nc1ccc(N2CCCC2)cc1)c1cccc(F)c1 | 0.4 | 59* | 12 | 23
COc1cccc(N=Nc2ccc(O)c3ncccc23)c1 | . | . | 10 | .
O/N=C/Cc1[nH]c2ccccc2c1-c1ccccc1 | . | . | -6 | .
O=C(/C=C/N1CCOCC1)c1cc2ccccc2o1 | 0.6 | 41 | 25 | 12
C/C(=N\Nc1cc(C)nc(-c2ccccc2O)n1)c1ccccc1O | . | . | 29 | 24
CCN(CC)S(=O)(=O)c1ccc(N2CCOCC2)c(NC(=O)c2cnccn2)c1 | 1 | -4 | -16 | 26
CC(=NCc1cccnc1)C1=C(O)c2ccccc2C1=O | 1 | 1 | 17 | 2
Cc1ccccc1C(=O)Nc1nnc(CC(=O)N/N=C/c2ccncc2)s1 | . | . | -23 | -17
O=C(CCl)N1N=C(c2ccco2)CC1c1cccs1 (configuration not stated) | 1 | 3 | 92* | 5
